Source: ChEMBL document CHEMBL1145830, “Design, synthesis, and evaluation of psorospermin/quinobenzoxazine hybrids as structurally novel antitumor agents” (J Med Chem, 2003)

What was measured:
NCI-H522 (human) = test: Inhibitory concentration against H522 (NSCLS) cancer cell line
MIA PaCa-2 = test: Inhibitory concentration against MIA PaCa pancreas cancer cell line; format: functional, cell-based; settings: Homo sapiens
Method in brief: (§1)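 MTT growth assay: exponentially growing cells, (1-2) × 10^3 per well in 0.1 mL medium, were seeded on day 0 and cultured per supplier instructions. On day 1 an equal volume of medium carrying graded compound concentrations was added. On day 4 cultures received MTT (1 mg/mL in Dulbecco's PBS) for 4 h at 37 °C.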

DU-145 = test: Inhibitory concentration against DU145 prostate cancer cell line; format: functional, cell-based; settings: Homo sapiens
Method in brief: as §1

RPMI-8226 [1] = test: Inhibitory concentration against 8226/Dox40 (Dox-Re) cancer cell line; format: functional, cell-based; settings: Homo sapiens
Method in brief: as §1

MCF7 = test: Inhibitory concentration against MCF-7 breast cancer cell line; format: functional, cell-based; settings: Homo sapiens
Method in brief: as §1

HeLa = test: Inhibitory concentration against Hela cervix cancer cell line; format: functional, cell-based; settings: Homo sapiens
Method in brief: as §1

U-937 = test: Inhibitory concentration against U937 lymphoma cancer cell line; format: functional, cell-based; settings: Homo sapiens
Method in brief: as §1

RPMI-8226 [2] = test: Inhibitory concentration against 8226 myeloma cancer cell line; format: functional, cell-based; settings: Homo sapiens
Method in brief: as §1

HT-29 = test: Inhibitory concentration against HT-29 colon cancer cell line; format: functional, cell-based; settings: Homo sapiens
Method in brief: as §1

Granta = test: Inhibitory concentration against Granta lymphoma cancer cell line; format: functional, cell-based; settings: Homo sapiens
Method in brief: as §1

IC50 (NCI-H522 (human)) [nM]	IC50 (MIA PaCa-2) [nM]	IC50 (DU-145) [nM]	IC50 (RPMI-8226 [1]) [nM]	IC50 (MCF7) [nM]	IC50 (HeLa) [nM]	IC50 (U-937) [nM]	IC50 (RPMI-8226 [2]) [nM]	IC50 (HT-29) [nM]	IC50 (Granta) [nM]	SMILES
300	420	470	270	660	800	310	270	450	90	N[C@H]1CCN(c2c(F)cc3c(=O)c(C(=O)O)cn4c3c2Oc2ccccc2-4)C1
70	90	80	50	240	290	30	90	140	4	C[C@]1([C@H]2Cc3ccc4c(c3O2)-n2cc(C(=O)O)c(=O)c3cc(F)c(N5CC[C@H](N)C5)c(c32)O4)CO1
20	40	30	30	80	130	20	50	90	2	C[C@@](O)(CCl)[C@H]1Cc2ccc3c(c2O1)-n1cc(C(=O)O)c(=O)c2cc(F)c(N4CC[C@H](N)C4)c(c21)O3

SMILES	IC50 (NCI-H522 (human)) [nM]	IC50 (MIA PaCa-2) [nM]	IC50 (DU-145) [nM]	IC50 (RPMI-8226 [1]) [nM]	IC50 (MCF7) [nM]	IC50 (HeLa) [nM]	IC50 (U-937) [nM]	IC50 (RPMI-8226 [2]) [nM]	IC50 (HT-29) [nM]	IC50 (Granta) [nM]
COc1cc2c(c3oc4c(O)cccc4c(=O)c13)C[C@H]([C@@]1(C)CO1)O2 [PSOROSPERMIN]	770	380	210	230	570	1460	270	290	1110	40
